From publication PMC4539249 (ACS infectious diseases, 2015)
Where two headings read alike, the source gives them in different places. Each block holds one molecule with its values, some of them ahead of it.

How the values were obtained:
[1] = target: T. brucei farnesyl diphosphate synthase (TbFPPS) (Trypanosoma brucei, UniProt Q57WF1); experiment: TbFPPS inhibition, coupled colorimetric assay; format: biochemical; conditions: read-out: TbFPPS IC50; duplicate ± SD; highest inhibitor concentration 316 μM
human FPPS = target: T1, human FPPS (Homo sapiens, UniProt P14324); experiment: Human FPPS inhibition; format: biochemical; conditions: read-out: IC50 against human FPPS
T1 sequence (P14324 1-419): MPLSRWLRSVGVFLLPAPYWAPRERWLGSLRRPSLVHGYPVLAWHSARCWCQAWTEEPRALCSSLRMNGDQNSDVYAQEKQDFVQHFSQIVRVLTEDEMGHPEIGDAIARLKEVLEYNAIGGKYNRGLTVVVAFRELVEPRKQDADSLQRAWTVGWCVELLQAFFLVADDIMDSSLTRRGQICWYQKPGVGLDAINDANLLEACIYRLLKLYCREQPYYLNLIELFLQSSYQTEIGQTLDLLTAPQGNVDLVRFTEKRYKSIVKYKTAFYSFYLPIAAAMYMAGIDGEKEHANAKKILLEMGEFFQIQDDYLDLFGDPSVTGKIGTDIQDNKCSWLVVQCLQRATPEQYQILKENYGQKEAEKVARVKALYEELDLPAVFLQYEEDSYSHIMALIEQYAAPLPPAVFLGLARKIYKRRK

[2] = treatment of the second or neurological phase of HAT; no reference given; cited from earlier work
[3] = tested on: T. brucei bloodstream form (BSF) parasites; experiment: T. brucei growth inhibition; format: cell-based, Trypanosoma brucei brucei Lister 427; conditions: Trypanosoma brucei, read-out: T. brucei EC50
[4] = tested on: T. brucei brucei Lister 427; experiment: T. brucei brucei Lister 427 mouse model of infection; format: in vivo, BALB/C mice; conditions: treated mice, i.p. for 4 days (8 at 3 and 10 mg/kg)
[5] = tested on: AT-rich DNA dodecamer duplex; conditions: DSC, shift on inhibitor binding; cited from earlier work
in vitro [6] = conditions: human
in vitro [7] = conditions: human; remark: listed apart in the source
[8] = tested on: T. brucei k-DNA and nuclear DNA replication; experiment: Visualization of DNA replication; format: cell-based, Trypanosoma brucei; conditions: EdU click chemistry, 72 h treatment
How it was run: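 Bloodstream-form trypanosomes, after 72 h exposure to test compound (DMSO vehicle as control), were pulsed 16 h with EdU, washed in PBS, fixed in cold 100% ethanol and dried. EdU was detected by Cu(I)-catalysed click labelling with Alexa Fluor 488 azide ([…]), and the cells were counterstained with 10 μg/ml DAPI. Nuclear and k-DNA signals were assessed by fluorescence microscopy.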

IC50 [1]: ~50000 nM | IC50 (human FPPS): ~50000 nM
SMILES: N=C(N)c1ccc(-c2ccc(-c3ccc(C(=N)N)cc3)o2)cc1 [compound 6]

SMILES: Nc1nc(N)nc(Nc2ccc([As]3SCC(CO)S3)cc2)n1 (stereo not shown) [compound 3, melarsoprol]
lethal in patients [2]: 5-10%

SMILES: N=C(N)c1ccc(OCCCCCOc2ccc(C(=N)N)cc2)cc1 [compound 2, pentamidine]
EC50 ([3]; 72 h): 5.5 nM | EC50 [3]: 5 nM | parasitemia [4]: no parasitemia observed | ΔTm [5]: 2.7 °C | CC50 at 72 h (in vitro [6]): < 400 nM | CC50 at 72 h (in vitro [7]): < 400 nM

SMILES: CC[n+]1c(-c2ccccc2)c2cc(N)ccc2c2ccc(N)cc21 [ethidium bromide]
k-DNA replication in T. brucei [8]: completely blocked
